ChEMBL document CHEMBL3784955, “Development and in Vitro Evaluation of a Microbicide Gel Formulation for a Novel Non-Nucleoside Reverse Transcriptase Inhibitor Belonging to the N-Dihydroalkyloxybenzyloxopyrimidines (N-DABOs) Family” (J Med Chem, 2016)
Active and inactive are the calls of the source. No cut-off for these calls is given here.

What was measured:
[1] = test system: Human immunodeficiency virus 1; experiment: Antiviral activity against HIV1 NL4.3 infected in human TZM-bl cells incubated for 30 mins prior to infection measured after 48 hrs by luciferase assay; format: functional, organism-based; details: Human immunodeficiency virus 1, NL4.3, TZM-bl
Method in brief: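 TZM-bl cells (10 000/well, 10⁵ cells/mL in medium with 30 μg/mL DEAE dextran) preincubated 30 min at 37 °C, 5% CO₂ with serial compound dilutions; 200 TCID₅₀ HIV-1 WT or mutant virus added, luciferase read after 48 h. Triplicate wells, ≥2 independent experiments; % inhibition vs untreated controls, EC₅₀ by nonlinear regression.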

[2] = Cytotoxicity against human TZM-bl cells assessed as reduction in cell viability after 2 days by WST-1 assay; format: cell-based
Method in brief: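 10 000 TZM-bl cells cultured 48 h with serial compound dilutions; WST-1 added and absorbance at 450 nm read after 90 min. Three replicate wells, ≥2 independent experiments; % viability vs untreated controls, CC₅₀ by nonlinear regression.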

[3] = biological target: Human immunodeficiency virus type 1 reverse transcriptase (Human immunodeficiency virus 1, UniProt Q72547); experiment: Inhibition of recombinant HIV1 His-tagged p66/p51 reverse transcriptase expressed in Escherichia coli assessed as reduction in [3H]dTTP incorporation using poly(rA)-oligo(dT) (12 to 18 bp) as template/primer incubated for 20 mins by scintillation counting method
[4] = Effective permeability of compound at pH 7.4 after 5 hrs by PAMPA; format: ADME; details: read-out: Peff
Method in brief: (§1)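 Filter coated with 1% w/v phosphatidylcholine in dodecane; acceptor 50% DMSO in phosphate buffer. 5 h at room temperature with gentle shaking; LC-UV at 280 nm on both sides; Pe calculated in cm/s. Three plates on different days.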

[5] = test system: Liver microsome; experiment: Metabolic stability in liver microsomes (unknown origin) assessed as parent compound remaining; format: ADME; details: human
[6] = test system: Human immunodeficiency virus 1; experiment: Antiviral activity against HIV1 NL4.3 expressing reverse transcriptase E138K mutant infected in human TZM-bl cells incubated for 30 mins prior to infection measured after 48 hrs by luciferase assay; format: functional, organism-based; details: Human immunodeficiency virus 1, NL4.3, TZM-bl
Method in brief: (§2)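 TZM-bl cells (10,000/well at 10⁵ cells/mL, medium with 30 μg/mL DEAE dextran) preincubated 30 min at 37 °C, 5% CO₂ with serial compound dilutions. Then 200 TCID₅₀ mutant HIV-1 added per well. After 48 h, luciferase read. Triplicate wells, at least two independent experiments. % inhibition versus untreated controls fitted by nonlinear regression to give EC₅₀.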

[7] = test system: Human immunodeficiency virus 1; experiment: Antiviral activity against HIV1 NL4.3 expressing reverse transcriptase K101E mutant infected in human TZM-bl cells incubated for 30 mins prior to infection measured after 48 hrs by luciferase assay; format: functional, organism-based; details: Human immunodeficiency virus 1, NL4.3, TZM-bl; method in brief: as §2
[8] = test system: Human immunodeficiency virus 1; experiment: Antiviral activity against HIV1 NL4.3 expressing reverse transcriptase K103N mutant infected in human TZM-bl cells incubated for 30 mins prior to infection measured after 48 hrs by luciferase assay; format: functional, organism-based; details: Human immunodeficiency virus 1, NL4.3, TZM-bl; method in brief: as §2
[9] = test system: Human immunodeficiency virus 1; experiment: Antiviral activity against HIV1 NL4.3 expressing reverse transcriptase V106A mutant infected in human TZM-bl cells incubated for 30 mins prior to infection measured after 48 hrs by luciferase assay; format: functional, organism-based; details: Human immunodeficiency virus 1, NL4.3, TZM-bl; method in brief: as §2
[10] = test system: Human immunodeficiency virus 1; experiment: Antiviral activity against HIV1 NL4.3 expressing reverse transcriptase Y181C mutant infected in human TZM-bl cells incubated for 30 mins prior to infection measured after 48 hrs by luciferase assay; format: functional, organism-based; details: Human immunodeficiency virus 1, NL4.3, TZM-bl; method in brief: as §2
[11] = test system: Human immunodeficiency virus 1; experiment: Antiviral activity against HIV1 NL4.3 expressing reverse transcriptase L100I mutant infected in human TZM-bl cells incubated for 30 mins prior to infection measured after 48 hrs by luciferase assay; format: functional, organism-based; details: Human immunodeficiency virus 1, NL4.3, TZM-bl; method in brief: as §2
[12] = test system: Human immunodeficiency virus 1; experiment: Antiviral activity against HIV1 NL4.3 expressing reverse transcriptase V90I mutant infected in human TZM-bl cells incubated for 30 mins prior to infection measured after 48 hrs by luciferase assay; format: functional, organism-based; details: Human immunodeficiency virus 1, NL4.3, TZM-bl; method in brief: as §2
[13] = Effective permeability of compound at pH 4.2 after 5 hrs by PAMPA; format: ADME; details: read-out: Peff; method in brief: as §1
[14] = Chemical stability in pH 4.2 solution assessed as drug recovery using compound gel formulation incubated for 1 month at room temperature under dark condition; format: physicochemical; details: pH 4.2 solution (compound gel formulation), read-out: Drug recovery
Method in brief: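 Gel at pH 4.2 (vaginal formulation) with final drug concentration 17 μM stored 1 month at room temperature without light; drug recovery measured, with viscosity and pH monitored.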

[15] = Selectivity index, ratio of CC50 for human TZM-bl cells to EC50 for HIV1 NL4.3 infected in human TZM-bl cells; format: toxicity, cell-based; details: read-out: Ratio CC50/EC50
Method in brief: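 SI = CC50/EC50 in TZM-bl cells. EC50: 10 000 cells (10⁵/mL, 30 μg/mL DEAE dextran) preincubated 30 min at 37 °C with serial compound dilutions, then infected with 200 TCID50 virus; luciferase read at 48 h. CC50: 10 000 cells given serial dilutions for 48 h; WST-1 absorbance at 450 nm after 90 min. Triplicates, ≥2 experiments; nonlinear regression.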

[16] = test system: Human immunodeficiency virus 1; experiment: Antiviral activity against HIV1 NL4.3 infected in human TZM-bl cells using compound gel formulation incubated for 30 mins prior to infection measured after 48 hrs by luciferase assay; format: functional, organism-based; details: Human immunodeficiency virus 1, NL4.3, TZM-bl
Method in brief: (§3)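 Gel formulation tested by the free-drug TZM-bl procedure alongside free drug in solution and blank gel: 10 000 cells with 30 μg/mL DEAE dextran, 30 min preincubation at 37 °C, 200 TCID₅₀ virus, luciferase after 48 h. Each concentration in triplicate; EC₅₀ from % inhibition vs untreated controls by nonlinear regression.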

[17] = Cytotoxicity against human TZM-bl cells assessed as reduction in cell viability at 5% gel formulation of compound after 2 days by WST-1 assay; format: cell-based; details: 48 h
[18] = test system: Human immunodeficiency virus 1; experiment: Antiviral activity against HIV1 NL4.3 infected in human TZM-bl cells using compound gel formulation incubated for 72 hrs by luciferase based transwell assay; format: functional, organism-based; details: Human immunodeficiency virus 1, NL4.3, TZM-bl
Method in brief: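 Transwell format, gel reformulated without β-cyclodextrins. TZM-bl cells (4 × 10⁴/apical chamber, 3 μm pore) cultured overnight. 60 TCID₅₀ NL4.3 added apically with gel at 50%, final drug 5000–0.5 nM (tenfold steps); medium in basal compartment. Blank gel used for virus titration. Luciferase read-out; triplicates.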

[19] = test system: Human immunodeficiency virus 1; experiment: Antiviral activity against HIV1 NL4.3 infected in human TZM-bl cells using compound gel formulation stored at room temperature in dark for 1 month incubated for 30 mins with cells prior to infection measured after 48 hrs by luciferase assay; format: functional, organism-based; method in brief: as §3

SMILES	EC50 [1] [nM]	CC50 at 48 h [2] [µM]	EC50 [6] [nM]	EC50 [7] [nM]	EC50 [8] [nM]	EC50 [9] [nM]	EC50 [10] [nM]	other results
Cc1c(Cc2c(Cl)cccc2Cl)nc(N(C)Cc2ccc(N3CCOCC3)cc2)[nH]c1=O	657	9.9						IC50 [3]: 90 nM; Papp at 5 h [4]: 21.9 ×10⁻⁶ cm/s; Stability [5]: 99%
COc1ccc(CN(C)c2nc(C(C)c3c(F)cccc3F)cc(=O)[nH]2)cc1 (centres undefined)	2.6	48.1	9.1	17	34	0.87	94	
Cc1c(C(C)c2c(F)cccc2F)nc(N(C)Cc2ccc([N+](=O)[O-])cc2)[nH]c1=O (centres undefined)	10	> 50	65	134	518		814	EC50 [11]: 1500 nM; EC50 [12]: 30 nM
Cc1c(Cc2c(Cl)cccc2Cl)nc(N(C)Cc2ccc(N3CCN(C)CC3)cc2)[nH]c1=O	94	3.2	274	> 1000	792	18	704	Papp at 5 h [4]: 1.37 ×10⁻⁶ cm/s; Papp at 5 h [13]: 0.58 ×10⁻⁶ cm/s; Stability [5]: 99%
Cc1c(C(C)c2c(Cl)cccc2Cl)nc(N(C)Cc2ccc([N+](=O)[O-])cc2)[nH]c1=O (centres undefined)	104	> 50						
Cc1c(C(C)c2c(F)cccc2F)nc(N(C)Cc2ccc(N3CCN(C)CC3)cc2)[nH]c1=O (centres undefined)	7.9	26.2	42	138	2460		331	EC50 [11]: 1570 nM; EC50 [12]: 22 nM
Cc1c(Cc2c(Cl)cccc2Cl)nc(N(C)Cc2ccc(N3CCN(C(=O)OC(C)(C)C)CC3)cc2)[nH]c1=O	2930	2.59						
COc1ccc(CN(C)c2nc(C(C)c3c(Cl)cccc3Cl)c(C)c(=O)[nH]2)cc1 (centres undefined)	12	> 100				10	209	IC50 [3]: 17 nM
Cc1c(C(C)c2c(Cl)cccc2Cl)nc(N(C)Cc2ccc(N3CCOCC3)cc2)[nH]c1=O (centres undefined)	86	38.4	256	942	1500	15	1290	
Cc1c(C(C)c2c(Cl)cccc2Cl)nc(N(C)Cc2ccc(N3CCN(C)CC3)cc2)[nH]c1=O (centres undefined)	29	> 10	103	294	1040	6.3	627	Papp at 5 h [4]: 0.91 ×10⁻⁶ cm/s; Stability [5]: 99%
Cc1c(C(C)c2c(Cl)cccc2Cl)nc(N(C)Cc2ccc(N3CCNCC3)cc2)[nH]c1=O (centres undefined)	102	13.2						
COc1ccc(C2CC2CSc2nc(C(C)c3c(F)cccc3F)c(C)c(=O)[nH]2)cc1 (centres undefined)	93	31.1	246	450	549	56	1610	
Cc1c(C(C)c2c(F)cccc2F)nc(N(C)Cc2n[nH]c3ccccc23)[nH]c1=O (centres undefined)	329	> 100	950	> 10000	> 10000		> 10000	EC50 [11]: > 10000 nM; EC50 [12]: 687 nM
Cc1c(Cc2c(Cl)cccc2Cl)nc(N(C)Cc2ccc([N+](=O)[O-])cc2)[nH]c1=O	8.6	19.5	35	51	367		201	EC50 [11]: 220 nM; EC50 [12]: 13 nM; IC50 [3]: 7.85 nM; Papp at 5 h [4]: 10.9 ×10⁻⁶ cm/s; Papp at 5 h [13]: 1.9 ×10⁻⁶ cm/s; Stability [5]: 99%
Cc1c(Cc2c(Cl)cccc2Cl)nc(N(C)Cc2ccc(N3CCNCC3)cc2)[nH]c1=O	110	20.7						
COc1ccc(CN(C)c2nc(C(C)c3c(F)cccc3F)c(C)c(=O)[nH]2)cc1 (centres undefined)	3.3	88.8	17	31	102		80	remaining at 730.5 h [14]: 100%; selectivity ratio [15]: > 10000; EC50 [11]: 84 nM; EC50 [12]: 8.7 nM; EC50 [16]: 2.3 nM; Activity [17]: Toxic; EC50 [18]: 30 nM; Activity [19]: Active; Papp at 5 h [4]: 5.54 ×10⁻⁶ cm/s; Papp at 5 h [13]: 3.78 ×10⁻⁶ cm/s; Stability [5]: 99%
Cc1cc(C)c(Nc2ccnc(Nc3ccc(C#N)cc3)n2)c(C)c1 [DAPIVIRINE]	1.3	3.4						
COc1ccc(CN(C)c2nc(Cc3c(Cl)cccc3Cl)c(C)c(=O)[nH]2)cc1	15	17.9				10	680	IC50 [3]: 5 nM
C[C@H](Cn1cnc2c(N)ncnc21)OCP(=O)(O)O [TENOFOVIR ANHYDROUS]								EC50 [18]: 3000 nM
